Measurements: ChEMBL document CHEMBL1152949, “Synthesis and biological evaluation of febrifugine analogues as potential antimalarial agents” (Bioorg Med Chem, 2009)
Converted amounts (≈) assume the structure as drawn.

Assays:
[1] = Toxicity in Plasmodium berghei infected ICR mice (Mus musculus) dosed intraperitoneally once daily for 4 days by Thompson test; format: organism-based; details: in vivo, ip
[2] = Therapeutic index, ratio of MTD for Plasmodium berghei infected ICR mice (Mus musculus) to MCD for Plasmodium berghei; details: read-out: TI
Plasmodium falciparum = assay: Antiplasmodial activity after 48 hrs against chloroquine-resistant Plasmodium falciparum W2 in human erythrocytes by [3H]hypoxanthine uptake; format: functional, organism-based
Outline: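 Chloroquine-resistant W2 P. falciparum grown in RPMI 1640 with 6% human erythrocytes and 10% human serum, under 5% CO2, 5% O2, 90% N2 at 37°C. Sensitivity tested by semi-automated micro-dilution. [3H]hypoxanthine incorporation measured across compound concentrations, and IC50 derived from it.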

Plasmodium berghei = assay: Antimalarial activity against Plasmodium berghei infected ICR mice (Mus musculus) daily oral or subcutaneous dose for 8 days by Thompson test; details: for ED50: Plasmodium berghei, po or sc, 192 h

SMILES | MTD at 96 h [1] [mg/kg] | selectivity ratio [2] | IC50 (Plasmodium falciparum) [ng/mL] | MCD (Plasmodium berghei) [mg/kg] | ED50 (Plasmodium berghei) [mg/kg]
O=C(C[C@H]1NCC[C@@H]1O)Cn1cnc2cnccc2c1=O | 338 | 51 | 0.31 (≈ 1.08 nM) | 6.6 | 1.2
COc1cccc2c(=O)n(CC(=O)C[C@H]3NCC[C@@H]3O)cnc12 | 51 | 10 | 0.57 (≈ 1.8 nM) | 4.9 | 1.5
O=C(C[C@H]1NCC[C@@H]1O)Cn1cnc2cccnc2c1=O | 345 | 111 | 0.12 (≈ 0.416 nM) | 3.1 | 0.44
CCN(CC)CCCC(C)Nc1ccnc2cc(Cl)ccc12 (stereo not drawn) [CHLOROQUINE] | 240 |  |  | 40 | 4.5
O=C(C[C@H]1NCC[C@@H]1O)Cn1cnc2ncccc2c1=O | 439 | 74 | 0.34 (≈ 1.18 nM) | 5.9 | 1.3
O=C(C[C@H]1NCC[C@@H]1O)Cn1cnc2ccc(C(F)(F)F)cc2c1=O | 440 | 56 | 0.28 (≈ 0.788 nM) | 7.9 | 1.5
CC(C)(C)c1cccc2ncn(CC(=O)C[C@H]3NCC[C@@H]3O)c(=O)c12 | 429 | 11 | 2.9 (≈ 8.44 nM) | 39 | 8.7
O=C(C[C@H]1NCC[C@@H]1OCc1ccccc1)Cn1cnc2cccnc2c1=O | 102 | 132 | 0.14 (≈ 0.37 nM) | 0.77 | 0.14
O=C(C[C@H]1NCC[C@@H]1O)Cn1cnc2cccc(C(F)(F)F)c2c1=O | 335 | 71 | 0.23 (≈ 0.647 nM) | 4.7 | 0.74
O=C(C[C@H]1NCC[C@@H]1O)Cn1cnc2ccccc2c1=O | 144 | 17 | 0.56 (≈ 1.95 nM) | 8.4 | 1.6
COc1ccc2c(=O)n(CC(=O)C[C@H]3NCC[C@@H]3O)cnc2c1 | 55 | 10 | 0.62 (≈ 1.95 nM) | 5.6 | 1.7
O=C(C[C@H]1NCC[C@@H]1O)Cn1cnc2ccncc2c1=O | 310 | 107 | 0.14 (≈ 0.486 nM) | 2.9 | 0.49
CC(C)(C)c1ccc2ncn(CC(=O)C[C@H]3NCC[C@@H]3O)c(=O)c2c1 | 504 | 12 | 3.4 (≈ 9.9 nM) | 42 | 10
O=C(C[C@H]1NCC[C@@H]1O)Cn1cnc2ccc(F)c(F)c2c1=O | 379 | 43 | 0.4 (≈ 1.24 nM) | 8.9 | 1.7
O=C(C[C@H]1NCC[C@@H]1OCc1ccccc1)Cn1cnc2cccc(C(F)(F)F)c2c1=O | 88 | 128 | 0.19 (≈ 0.427 nM) | 0.69 | 0.12
O=C(C[C@H]1NCC[C@@H]1O)Cn1cnc2cccc(F)c2c1=O | 399 | 56 | 0.29 (≈ 0.95 nM) | 7.1 | 1
O=C(C[C@@H]1NCCC[C@H]1O)Cn1cnc2ccccc2c1=O [FEBRIFUGINE] | 35 | 3 | 0.76 (≈ 2.52 nM) | 12 | 2.3
O=C(C[C@H]1NCC[C@@H]1O)Cn1cnc2ccc(F)cc2c1=O | 425 | 63 | 0.26 (≈ 0.852 nM) | 6.8 | 1.1
